Assay results as given in ChEMBL document CHEMBL2203148, “Increased selectivity toward cytoplasmic versus mitochondrial ribosome confers improved efficiency of synthetic aminoglycosides in fixing damaged genes: a strategy for treatment of genetic diseases caused by nonsense mutations” (J Med Chem, 2012).
≈ marks a conversion by molar mass, not a printed value. Where a name gives a salt, the structure may show the parent alone. Calls of active or inactive are those of the source. No cut-off for these calls is given here.

Assays:
[1] = Selectivity ratio of IC50 for ribosome-mediated protein synthesis in rabbit reticulocytes to IC50 for ribosome S30 subunit-mediated protein synthesis in Escherichia coli
[2] = system: Escherichia coli; experiment: Antibacterial activity against Escherichia coli R477/100 by microdilution method; assay type: functional
[3] = system: Ribosome; experiment: Inhibition of ribosome-mediated protein synthesis in rabbit reticulocytes after 60 mins by coupled transcription/translation assay; assay type: subcellular, Oryctolagus cuniculus
Procedure, shortened: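 Eukaryotic inhibition used the TNT T7 Quick coupled transcription/translation system with T7 control luciferase DNA. Varied aminoglycoside concentrations were incubated with the 10 µl reaction at 30 °C for 60 min and ice-cooled 5 min. Samples were diluted in the same buffer and luminescence was read on adding luciferase reagent. IC50 was fitted from at least three independent experiments.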

[4] = Inhibition of ribosome S30 subunit-mediated protein synthesis in Escherichia coli after 60 mins by coupled transcription/translation assay
Procedure, shortened: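 Prokaryotic coupled transcription/translation with a luciferase read-out. Varied aminoglycoside concentrations were incubated with the 10 µl reaction at 37°C for 60 min, then ice-cooled 5 min. Samples were diluted in tris-phosphate (25 mM, pH 7.8), DTT, CDTA, glycerol, Triton X-100 and BSA, and luminescence was read on adding luciferase reagent. IC50 was fitted from at least three independent experiments.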

[5] = (§1) Cytotoxicity against human HEK293 cells assessed as cell viability after 48 hrs by XTT based calorimetric assay; conditions: HEK293 cells, read-out: LC50
Procedure, shortened: (§2)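 Cells seeded at 5,000/well in DMEM with 10% FBS and 1% glutamine at 37 °C, 5% CO₂; after overnight culture, graded aminoglycoside concentrations added for a further 48 hr. XTT viability read-out with 3 hr incubation by optical density, viability expressed relative to untreated cultures; LC50 fitted from concentration-response curves of at least three independent experiments.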

[6] = system: Ribosome; experiment: Inhibition of ribosome-mediated translation of IDUA Q70X nonsense mutant gene expressed in rabbit reticulocytes harboring p2luc plasmid after 16 hrs by dual luciferase reporter gene assay; assay type: subcellular; set-up: scale not given: the % may be the effect or the level left
[7] = system: Ribosome; experiment: Inhibition of ribosome-mediated translation of DMD R3381X nonsense mutant gene expressed in rabbit reticulocytes harboring p2luc plasmid after 16 hrs by dual luciferase reporter gene assay; assay type: subcellular; set-up: scale not given: the % may be the effect or the level left
[8] = system: Ribosome; experiment: Inhibition of ribosome-mediated translation of CFTR W1282X nonsense mutant gene expressed in rabbit reticulocytes harboring p2luc plasmid after 16 hrs by dual luciferase reporter gene assay; assay type: subcellular; set-up: scale not given: the % may be the effect or the level left
[9] = system: Ribosome; experiment: Inhibition of ribosome-mediated translation of CFTR G542X nonsense mutant gene expressed in rabbit reticulocytes harboring p2luc plasmid after 16 hrs by dual luciferase reporter gene assay; assay type: subcellular; set-up: scale not given: the % may be the effect or the level left
[10] = system: Ribosome; experiment: Inhibition of ribosome-mediated translation of PCDH15 R3X nonsense mutant gene expressed in rabbit reticulocytes harboring p2luc plasmid after 16 hrs by dual luciferase reporter gene assay; assay type: subcellular; set-up: scale not given: the % may be the effect or the level left
[11] = system: Ribosome; experiment: Inhibition of ribosome-mediated translation of PCDH15 R245X nonsense mutant gene expressed in rabbit reticulocytes harboring p2luc plasmid after 16 hrs by dual luciferase reporter gene assay; assay type: subcellular; set-up: scale not given: the % may be the effect or the level left
[12] = system: Bacillus subtilis; experiment: Antibacterial activity against Bacillus subtilis ATCC-6633 by double-microdilution method; assay type: functional, organism-based
[13] = system: HFF; experiment: Cytotoxicity against human HFF cells assessed as cell viability after 48 hrs by XTT based calorimetric assay relative to control; procedure, shortened: as §2
[14] = system: HeLa; experiment: Ratio of compound IC50 to gentamicin IC50 for inhibition of mitochondrial ribosome- protein synthesis in human HeLa cells; assay type: subcellular
[15] = system: HEK293; experiment: as §1; conditions: hek293, 48 h, read-out: LC50 (the source's name); procedure, shortened: as §2
[16] = molecular target: mitochondrial ribosome (Homo sapiens); experiment: Inhibition of mitochondrial ribosome-mediated protein synthesis in human HeLa cells assessed as {35S]methionine incorporation by autoradiography

Row | Compound | Ratio IC50 [1] | MIC [2] [µM] | IC50 [3] [µM] | IC50 [4] [µM] | CC50 at 48 h [5] [µM] | Activity [6] | Activity [7] [%] | Activity [8] [%] | Activity [9] [%] | Activity [10] [%] | Activity [11] [%] | Activity [12] | Activity [13] | Ratio IC50 [14] | CC50 [15] [µM] | IC50 [16] [µM]
1 | C[C@H](N)[C@H]1O[C@@H](O[C@@H]2[C@@H](O)[C@H](NC(=O)[C@@H](O)CCN)C[C@H](N)[C@H]2O[C@H]2O[C@H](CO)[C@@H](O)[C@H](O)[C@H]2N)[C@H](O)[C@@H]1O | 2.3 | 1070 (≈ 608 µg/mL) | 5.2 | 2.3 |  |  |  |  |  |  |  |  |  |  |  | 
2 | C[C@H](N)[C@H]1O[C@@H](O[C@@H]2[C@@H](O)[C@H](NC(=O)[C@@H](O)CCN)C[C@H](N)[C@H]2O[C@H]2O[C@H]([C@@H](C)O)[C@@H](O)[C@H](O)[C@H]2N)[C@H](O)[C@@H]1O | 0.4 | 384 (≈ 224 µg/mL) | 0.7 | 1.8 | 5100 |  |  |  |  |  |  |  |  |  |  | 
3 | C[C@@H](N)[C@H]1O[C@@H](O[C@@H]2[C@@H](O)[C@H](N)C[C@H](N)[C@H]2O[C@H]2O[C@H]([C@@H](C)O)[C@@H](O)[C@H](O)[C@H]2N)[C@H](O)[C@@H]1O | 4.3 | 1540 (≈ 741 µg/mL) | 8 | 1.9 | 16500 | 20% | 20 | 20 | 20 | 20 | 20 |  |  |  |  | 
4 | C[C@@H](O)[C@H]1O[C@H](O[C@H]2[C@H](O[C@@H]3O[C@H](CN)[C@@H](O)[C@H]3O)[C@@H](O)[C@H](NC(=O)[C@@H](O)CCN)C[C@@H]2N)[C@H](N)[C@@H](O)[C@@H]1O | 2.9 | 556 (≈ 317 µg/mL) | 2.8 | 1 | 5800 | 50% | 50 | 50 | 50 | 50 | 50 |  |  |  |  | 
5 | C[C@@H](N)[C@H]1O[C@@H](O[C@@H]2[C@@H](O)[C@H](NC(=O)[C@@H](O)CCN)C[C@H](N)[C@H]2O[C@H]2O[C@H]([C@@H](C)O)[C@@H](O)[C@H](O)[C@H]2N)[C@H](O)[C@@H]1O | 0.5 | 384 (≈ 224 µg/mL) | 0.9 | 1.8 | 5400 | Dose-dependent effect |  |  |  |  |  |  |  |  |  | 
6 | NC[C@H]1O[C@@H](O[C@@H]2[C@@H](O)[C@H](N)C[C@H](N)[C@H]2O[C@H]2O[C@H](CO)[C@@H](O)[C@H](O)[C@H]2N)[C@H](O)[C@@H]1O | 68 | 790 (≈ 359 µg/mL) | 31 | 0.5 | 21900 |  |  |  |  |  |  |  |  |  |  | 
7 | GENTAMICIN SULFATE [listing 1 of 2 here] | 2210 | 6 |  |  |  | 20% | 20 | 20 | 20 | 20 | 20 | Active |  |  |  | 
8 | C[C@@H](O)[C@H]1O[C@H](O[C@H]2[C@H](O[C@@H]3O[C@H](CN)[C@@H](O)[C@H]3O)[C@@H](O)[C@H](N)C[C@@H]2N)[C@H](N)[C@@H](O)[C@@H]1O | 15 |  |  | 1.1 | 22200 | 20% | 20 | 20 | 20 | 20 | 20 |  |  |  |  | 
9 | C[C@@H](N)[C@H]1O[C@@H](O[C@@H]2[C@@H](O)[C@H](NC(=O)[C@@H](O)CCN)C[C@H](N)[C@H]2O[C@H]2O[C@H](CO)[C@@H](O)[C@H](O)[C@H]2N)[C@H](O)[C@@H]1O | 5.7 | 1060 (≈ 602 µg/mL) | 4.6 | 0.8 |  |  |  |  |  |  |  |  |  |  |  | 
10 | C[C@H](N)[C@H]1O[C@@H](O[C@@H]2[C@@H](O)[C@H](N)C[C@H](N)[C@H]2O[C@H]2O[C@H]([C@@H](C)O)[C@@H](O)[C@H](O)[C@H]2N)[C@H](O)[C@@H]1O | 1.3 | 768 (≈ 371 µg/mL) | 1.5 | 1.1 | 5400 | 50% | 50 | 50 | 50 | 50 | 50 |  |  |  |  | 
11 | C[C@H](N)[C@H]1O[C@@H](O[C@@H]2[C@@H](O)[C@H](N)C[C@H](N)[C@H]2O[C@H]2O[C@H](CO)[C@@H](O)[C@H](O)[C@H]2N)[C@H](O)[C@@H]1O | 7.9 | 2660 (≈ 1250 µg/mL) | 16 | 2 |  |  |  |  |  |  |  |  |  |  |  | 
12 | CN[C@@H]1[C@@H](O)[C@@H](O[C@@H]2[C@@H](O)[C@H](O[C@H]3O[C@H]([C@@H](C)O)[C@@H](O)[C@H](O)[C@H]3N)[C@@H](N)C[C@H]2N)OC[C@]1(C)O.O=S(=O)(O)O [GENETICIN SULFATE SALT] |  | 9 | 2 | 0.01 |  |  |  |  |  |  |  | Active | Non-toxic |  |  | 
13 | C[C@@H](N)[C@H]1O[C@@H](O[C@@H]2[C@@H](O)[C@H](N)C[C@H](N)[C@H]2O[C@H]2O[C@H](CO)[C@@H](O)[C@H](O)[C@H]2N)[C@H](O)[C@@H]1O | 13 | 4990 (≈ 2340 µg/mL) | 28 | 2.1 |  |  |  |  |  |  |  |  |  |  |  | 
14 | NCC[C@H](O)C(=O)N[C@@H]1C[C@H](N)[C@@H](O[C@H]2O[C@H](CO)[C@@H](O)[C@H](O)[C@H]2N)[C@H](O[C@@H]2O[C@H](CN)[C@@H](O)[C@H]2O)[C@H]1O | 151 | 588 (≈ 327 µg/mL) | 24 | 0.2 | 5500 |  |  |  |  |  |  |  |  | 19 |  | 
15 | GENTAMICIN SULFATE [listing 2 of 2 here] |  |  | 62 |  |  |  |  |  |  |  |  |  |  |  | 2500 | 26
16 | NC[C@@H]1O[C@H](O[C@H]2[C@@H](O)[C@H](O[C@@H]3[C@@H](O)[C@H](N)C[C@H](N)[C@H]3O[C@H]3O[C@H](CO)[C@@H](O)[C@H](O)[C@H]3N)O[C@@H]2CO)[C@H](N)[C@@H](O)[C@@H]1O [PAROMOMYCIN SULFATE] | 1120 | 22 | 57 | 0.05 |  |  |  |  |  |  |  |  |  |  |  | 
